Calls of active or inactive are those of the source. The calls are words filed in the database; no cut-off is given here.
Columns and labels:
Aspergillus flavus [1] = test: Antifungal activity against Aspergillus flavus MTCC 1021 assessed as zone of inhibition at 80 uM after 48 hrs by disc diffusion method; format: functional; details: MTCC 1021, 48 h, read-out: IZ
In short: (§1)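 Spores from 4-day potato dextrose agar cultures, suspended in sterile water at 1.5 × 10⁵ CFU/mL. 0.2 mL was spread on potato dextrose agar. 5 mm filter-paper discs soaked with test compound were laid on the lawn. Incubation was 48 h at 28 °C, then the inhibition zone was measured in mm. Fluconazole was the positive control and acetone the negative control.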

Aspergillus flavus [2] = test: Antifungal activity against Aspergillus flavus MTCC 1021 assessed as zone of inhibition at 20 uM after 48 hrs by disc diffusion method; format: functional; in short: as §1
Aspergillus niger [3] = test: Antifungal activity against Aspergillus niger MTCC 1108 assessed as zone of inhibition at 20 uM after 48 hrs by disc diffusion method; format: functional; in short: as §1
Curvularia lunata [4] = test: Antifungal activity against Curvularia lunata MTCC 581 after 48 hrs; format: functional; details: MTCC 581, 48 h
Salmonella typhi [5] = test: Antimicrobial activity against Salmonella typhi ATCC 23564 assessed as diameter of inhibition zone at 40 uM after 24 hrs by Kirby -Baur disc diffusion method; format: functional, Salmonella enterica subsp. enterica serovar Typhi; details: Salmonella enterica, ATCC 23564, 24 h; read-out: DIZ
Aspergillus flavus [6] = test: Antifungal activity against Aspergillus flavus MTCC 1021 after 48 hrs; format: functional; details: MTCC 1021, 48 h
Staphylococcus aureus [7] = test: Antimicrobial activity against Staphylococcus aureus ATCC 11632 assessed as diameter of inhibition zone at 80 uM after 24 hrs by Kirby -Baur disc diffusion method; format: functional
In short: (§2)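 Kirby-Bauer disc diffusion was used. Acetone stocks (160 µM) were serially doubled down to 80, 40 and 20 µM. 4 µL of each went onto 5 mm sterile paper discs, which were dried 30 min at 50 °C. Inoculum was 1.5 × 10⁸ CFU/mL diluted to 3 × 10² CFU/mL, and 50 µL was spread on Mueller-Hinton agar. After 24 h at 37 °C the inhibition-zone diameter was measured. Ciprofloxacin served as positive control.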

Aspergillus niger [8] = test: Antifungal activity against Aspergillus niger MTCC 1108 assessed as zone of inhibition at 40 uM after 48 hrs by disc diffusion method; format: functional; in short: as §1
HCT-116 = test: Cytotoxicity against human HCT116 cells after 24 hrs by MTT assay; format: functional, cell-based
In short: (§3)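 The MTT assay seeded 5 × 10⁴ cells per well and grew them 24 h in RPMI 1640 with compound at 2.5–200 µM. Medium without cells was the blank and adriamycin the positive control. MTT was added for 4 h at 37 °C, formazan was solubilised, and absorbance was read at 570 nm. IC50 is the concentration that cuts viability 50% against untreated cells.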

Aspergillus niger [9] = test: Antifungal activity against Aspergillus niger MTCC 1108 after 48 hrs; format: functional; details: MTCC 1108, 48 h
Mus musculus = test: Antiinflammatory activity in mouse assessed as inhibition of carrageenan-induced increase in paw volume at 200 mg/kg administered 1 hr prior to carrageenan challenge measured after 3 hrs relative to control; format: functional
In short: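 Mice were fasted 2 h and placed in groups of five. Controls received saline i.p. Phenylbutazone was given at 100 mg/kg i.p., curcumin at 200 mg/kg i.p., and derivatives at 200 mg/kg. After 1 h, 0.1 mL of 1% carrageenan in saline was injected subplantar into the right hind paw. Paw volume was followed by plethysmometer for 3 h, and % inhibition was calculated as (Vc − Vt)/Vc × 100.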

Escherichia coli [10] = test: Antimicrobial activity against Escherichia coli ATCC 35218 after 24 hrs by broth micro serial dilution method; format: functional; details: ATCC 35218, 24 h
In short: (§4)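 This was broth microdilution in autoclaved Mueller-Hinton broth. 150 µL of compound per well was serially diluted […], and 50 µL of test organism was added. Plates were incubated 24 h at 37 °C and optical density was read.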

Escherichia coli [11] = test: Antimicrobial activity against Escherichia coli ATCC 35218 assessed as diameter of inhibition zone at 20 uM after 24 hrs by Kirby -Baur disc diffusion method; format: functional; in short: as §2
Escherichia coli [12] = test: Antimicrobial activity against Escherichia coli ATCC 35218 assessed as diameter of inhibition zone at 80 uM after 24 hrs by Kirby -Baur disc diffusion method; format: functional; details: ATCC 35218, 24 h, read-out: DIZ; in short: as §2
Salmonella typhi [13] = test: Antimicrobial activity against Salmonella typhi ATCC 23564 assessed as diameter of inhibition zone at 20 uM after 24 hrs by Kirby -Baur disc diffusion method; format: functional; details: Salmonella enterica subsp. enterica serovar Typhi
Salmonella typhi [14] = test: Antimicrobial activity against Salmonella typhi ATCC 23564 assessed as diameter of inhibition zone at 80 uM after 24 hrs by Kirby -Baur disc diffusion method; format: functional, Salmonella enterica subsp. enterica serovar Typhi; details: Salmonella enterica, ATCC 23564, 24 h; read-out: DIZ
Pseudomonas aeruginosa [15] = test: Antimicrobial activity against Pseudomonas aeruginosa ATCC 15499 after 24 hrs by broth micro serial dilution method; format: functional; details: ATCC 15499, 24 h; in short: as §4
Trichoderma viride [16] = test: Antifungal activity against Trichoderma viride MTCC 1107 assessed as zone of inhibition at 40 uM after 48 hrs by disc diffusion method; format: functional; details: MTCC 1107, 48 h, read-out: IZ; in short: as §1
Salmonella typhi [17] = test: Antimicrobial activity against Salmonella typhi ATCC 23564 after 24 hrs by broth micro serial dilution method; format: functional, Salmonella enterica subsp. enterica serovar Typhi; details: Salmonella enterica, ATCC 23564, 24 h
Pseudomonas aeruginosa [18] = test: Antimicrobial activity against Pseudomonas aeruginosa ATCC 15499 assessed as diameter of inhibition zone at 20 uM after 24 hrs by Kirby -Baur disc diffusion method; format: functional; in short: as §2
Curvularia lunata [19] = test: Antifungal activity against Curvularia lunata MTCC 581 assessed as zone of inhibition at 40 uM after 48 hrs by disc diffusion method; format: functional; details: MTCC 581, 48 h, read-out: IZ; in short: as §1
Aspergillus niger [20] = test: Antifungal activity against Aspergillus niger MTCC 1108 assessed as zone of inhibition at 80 uM after 48 hrs by disc diffusion method; format: functional; details: MTCC 1108, 48 h, read-out: IZ; in short: as §1
Trichoderma viride [21] = test: Antifungal activity against Trichoderma viride MTCC 1107 assessed as zone of inhibition at 20 uM after 48 hrs by disc diffusion method; format: functional; in short: as §1
Aspergillus flavus [22] = test: Antifungal activity against Aspergillus flavus MTCC 1021 assessed as zone of inhibition at 40 uM after 48 hrs by disc diffusion method; format: functional; details: MTCC 1021, 48 h, read-out: IZ; in short: as §1
Trichoderma viride [23] = test: Antifungal activity against Trichoderma viride MTCC 1107 after 48 hrs; format: functional; details: MTCC 1107, 48 h
Pseudomonas aeruginosa [24] = test: Antimicrobial activity against Pseudomonas aeruginosa ATCC 15499 assessed as diameter of inhibition zone at 80 uM after 24 hrs by Kirby -Baur disc diffusion method; format: functional; details: ATCC 15499, 24 h, read-out: DIZ; in short: as §2
Bacillus cereus [25] = test: Antimicrobial activity against Bacillus cereus MTCC 7350 assessed as diameter of inhibition zone at 80 uM after 24 hrs by Kirby -Baur disc diffusion method; format: functional; in short: as §2
QG-56 = test: Cytotoxicity against human QG56 cells after 24 hrs by MTT assay; format: functional, cell-based; in short: as §3
HepG2 = test: Cytotoxicity against human HepG2 cells after 24 hrs by MTT assay; format: functional, cell-based; in short: as §3
Staphylococcus aureus [26] = test: Antimicrobial activity against Staphylococcus aureus ATCC 11632 after 24 hrs by broth micro serial dilution method; format: functional; in short: as §4
Escherichia coli [27] = test: Antimicrobial activity against Escherichia coli ATCC 35218 assessed as diameter of inhibition zone at 40 uM after 24 hrs by Kirby -Baur disc diffusion method; format: functional; details: ATCC 35218, 24 h, read-out: DIZ; in short: as §2
Curvularia lunata [28] = test: Antifungal activity against Curvularia lunata MTCC 581 assessed as zone of inhibition at 20 uM after 48 hrs by disc diffusion method; format: functional; in short: as §1
HeLa = test: Cytotoxicity against human HeLa cells after 24 hrs by MTT assay; format: functional, cell-based; in short: as §3
Trichoderma viride [29] = test: Antifungal activity against Trichoderma viride MTCC 1107 assessed as zone of inhibition at 80 uM after 48 hrs by disc diffusion method; format: functional; details: MTCC 1107, 48 h, read-out: IZ; in short: as §1
Pseudomonas aeruginosa [30] = test: Antimicrobial activity against Pseudomonas aeruginosa ATCC 15499 assessed as diameter of inhibition zone at 40 uM after 24 hrs by Kirby -Baur disc diffusion method; format: functional; in short: as §2
Curvularia lunata [31] = test: Antifungal activity against Curvularia lunata MTCC 581 assessed as zone of inhibition at 80 uM after 48 hrs by disc diffusion method; format: functional; details: MTCC 581, 48 h, read-out: IZ; in short: as §1
Bacillus cereus [32] = test: Antimicrobial activity against Bacillus cereus MTCC 7350 after 24 hrs by broth micro serial dilution method; format: functional; in short: as §4

With `COc1cc(/C=C/C(=O)C(/N=N/c2ccc(S(N)(=O)=O)cc2)=C(O)/C=C/c2ccc(O)c(OC)c2)ccc1O` as the compound, how does the zone of inhibition at 80 µM (Aspergillus flavus [1]) read?
The zone of inhibition at 80 µM was 11 mm.

What about the “inhibition zone (IZ)” value (Aspergillus flavus [2]) of the same compound?
Its value is “inactive”.

What about the “inhibition zone (IZ)” value (Aspergillus niger [3]) of the same compound?
The value was “inactive”.

What about the MIC (Curvularia lunata [4]) of the same compound?
Its MIC is greater than 80 µM.

And the zone of inhibition at 40 µM (Salmonella typhi [5])?
Its zone of inhibition at 40 µM is 9 mm.

What about the MIC (Aspergillus flavus [6]) of the same compound?
The MIC was greater than 80 µM.

What about the “diameter of the inhibition zone (DIZ)” value (Staphylococcus aureus [7]) of the same compound?
The value was “inactive”.

And the “inhibition zone (IZ)” value (Aspergillus niger [8])?
Its value is “inactive”.

What about the IC50 (HCT-116) of the same compound?
The IC50 was “Not Active”.

What about the MIC (Aspergillus niger [9]) of the same compound?
Its MIC is greater than 80 µM.

And the inhibition in vivo at 200 mg/kg (Mus musculus)?
The inhibition in vivo at 200 mg/kg was 16.1%.

What about the MIC (Escherichia coli [10]) of the same compound?
Its MIC is greater than 80 µM.

What about the “diameter of the inhibition zone (DIZ)” value (Escherichia coli [11]) of the same compound?
Its value is “inactive”.

What about the zone of inhibition at 80 µM (Escherichia coli [12]) of the same compound?
Its zone of inhibition at 80 µM is 12 mm.

What about the “diameter of the inhibition zone (DIZ)” value (Salmonella typhi [13]) of the same compound?
Its value is “inactive”.

And the zone of inhibition at 80 µM (Salmonella typhi [14])?
The zone of inhibition at 80 µM was 11 mm.

And the MIC (Pseudomonas aeruginosa [15])?
Its MIC is greater than 80 µM.

What about the zone of inhibition at 40 µM (Trichoderma viride [16]) of the same compound?
The zone of inhibition at 40 µM was 10 mm.

And the MIC (Salmonella typhi [17])?
Its MIC is greater than 80 µM.

What about the “diameter of the inhibition zone (DIZ)” value (Pseudomonas aeruginosa [18]) of the same compound?
The value was “inactive”.

What about the zone of inhibition at 40 µM (Curvularia lunata [19]) of the same compound?
Its zone of inhibition at 40 µM is 10 mm.

And the zone of inhibition at 80 µM (Aspergillus niger [20])?
The zone of inhibition at 80 µM was 10 mm.

And the “inhibition zone (IZ)” value (Trichoderma viride [21])?
The value was “inactive”.

And the zone of inhibition at 40 µM (Aspergillus flavus [22])?
Its zone of inhibition at 40 µM is 9 mm.

What about the MIC (Trichoderma viride [23]) of the same compound?
The MIC was greater than 80 µM.

What about the zone of inhibition at 80 µM (Pseudomonas aeruginosa [24]) of the same compound?
The zone of inhibition at 80 µM was 9 mm.

And the “diameter of the inhibition zone (DIZ)” value (Bacillus cereus [25])?
The value was “inactive”.

What about the IC50 (QG-56) of the same compound?
The IC50 was “Not Active”.

And the IC50 (HepG2)?
Its IC50 is “Not Active”.

What about the MIC (Staphylococcus aureus [26]) of the same compound?
Its MIC is “inactive”.

What about the zone of inhibition at 40 µM (Escherichia coli [27]) of the same compound?
The zone of inhibition at 40 µM was 9 mm.

What about the “inhibition zone (IZ)” value (Curvularia lunata [28]) of the same compound?
Its value is “inactive”.

And the IC50 (HeLa)?
Its IC50 is greater than 100 µM.

What about the zone of inhibition at 80 µM (Trichoderma viride [29]) of the same compound?
Its zone of inhibition at 80 µM is 11 mm.

What about the “diameter of the inhibition zone (DIZ)” value (Pseudomonas aeruginosa [30]) of the same compound?
Its value is “inactive”.

What about the zone of inhibition at 80 µM (Curvularia lunata [31]) of the same compound?
Its zone of inhibition at 80 µM is 11 mm.

And the MIC (Bacillus cereus [32])?
Its MIC is “inactive”.
